ChEMBL document CHEMBL1926620, “Aza vinyl sulfones: synthesis and evaluation as antiplasmodial agents” (Bioorg Med Chem, 2011)

Tests used:
Plasmodium falciparum = experiment: Antiplasmodial activity against ring stage Plasmodium falciparum W2 infected in human red blood cells after 48 hrs by flow cytometry; format: functional, organism-based; settings: W2, 48 h
[1] = Inhibition of Plasmodium falciparum falcipain-2 using Z-Leu-Arg-AMC as substrate after 10 mins by spectrofluorimetry
Procedure, shortened: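 Enzyme at 1 nM in 100 mM sodium acetate pH 6.0, 5 mM DTT, 0.75% DMSO, 25 °C; preincubated 10 min with serial 1:5 compound dilutions (50 µM down to 0.65 nM), then 25 µM Z-Leu-Arg-AMC added; fluorescence read immediately. IC50 from percent inhibition versus no-inhibitor controls.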

Papain = target: T1, Papain (Carica papaya, UniProt P00784); experiment: Inhibition of papaya papain using Z-Leu-Leu-Arg-AMC as substrate after 30 mins by spectrofluorometry
T1 sequence (P00784 whole entry): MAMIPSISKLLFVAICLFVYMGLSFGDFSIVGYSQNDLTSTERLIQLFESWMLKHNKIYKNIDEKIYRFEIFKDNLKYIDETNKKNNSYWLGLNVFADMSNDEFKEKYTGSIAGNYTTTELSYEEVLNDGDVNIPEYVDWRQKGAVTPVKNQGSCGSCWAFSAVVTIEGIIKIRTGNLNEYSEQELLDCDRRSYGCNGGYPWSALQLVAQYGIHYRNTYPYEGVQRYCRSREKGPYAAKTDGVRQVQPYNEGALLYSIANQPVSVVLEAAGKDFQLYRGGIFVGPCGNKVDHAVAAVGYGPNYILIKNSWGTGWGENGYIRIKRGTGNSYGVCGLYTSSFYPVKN
Procedure, shortened: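 Papain activated in buffer at 5 µg/mL, 10 mM PBS pH 7.4 with 5 mM DTT, 37 °C, inhibitor serial dilutions in DMSO; 30 µM Z-Leu-Leu-Arg-AMC started the reaction (Km 0.4 µM, saturating). Fluorescence (ex 355/em 460 nm) monitored 30 min; E64 positive control; IC50 by non-linear regression of log concentration versus % activity; triplicate.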

| SMILES | IC50 (Plasmodium falciparum) | IC50 [1] | IC50 (Papain) |
| --- | --- | --- | --- |
| CC(C)C[C@H](NC(=O)OCc1ccccc1)C(=O)NN(CCc1ccccc1)C(=O)/C=C/S(=O)(=O)c1ccccc1 | > 10 µM | – | > 50 µM |
| O=C(CNC(=O)OCc1ccccc1)NN(CCc1ccccc1)C(=O)/C=C/S(=O)(=O)c1ccccc1 | > 10 µM | – | > 50 µM |
| O=C(N[C@@H](Cc1ccccc1)C(=O)NN(CCc1ccccc1)C(=O)/C=C/S(=O)(=O)c1ccccc1)OCc1ccccc1 | 9 µM | – | > 50 µM |
| COc1c(N[C@@H](CC(C)C)C(=O)NNC(=O)/C=C/S(C)(=O)=O)c(=O)c1=O | 2.3 µM | > 50 µM | – |
| COc1c(N[C@@H](CC(C)C)C(=O)NN(Cc2ccccc2)C(=O)/C=C/S(C)(=O)=O)c(=O)c1=O | > 10 µM | > 50 µM | – |
| CCCCOc1c(N[C@@H](CC(C)C)C(=O)NN(Cc2ccccc2)C(=O)/C=C/S(=O)(=O)c2ccccc2)c(=O)c1=O | 1.2 µM | > 50 µM | – |
| COc1c(N[C@@H](CC(C)C)C(=O)NN(CCc2ccccc2)C(=O)/C=C/S(C)(=O)=O)c(=O)c1=O | 2.5 µM | > 50 µM | – |
| COc1c(N[C@@H](CC(C)C)C(=O)NN(CCc2ccccc2)C(=O)/C=C/S(=O)(=O)c2ccccc2)c(=O)c1=O | > 10 µM | > 50 µM | – |
| CCCCOc1c(N[C@@H](CC(C)C)C(=O)NN(CCc2ccccc2)C(=O)/C=C/S(=O)(=O)c2ccccc2)c(=O)c1=O | 4.5 µM | > 50 µM | – |
| CC(C)C[C@H](NC(=O)[C@H]1O[C@@H]1C(=O)O)C(=O)NCCCCN=C(N)N [E-64] | – | 0.11 µM | 0.002 µM |

The remaining lines, values ahead:

| IC50 (Plasmodium falciparum) | IC50 [1] | IC50 (Papain) | SMILES |
| --- | --- | --- | --- |
| 34.2 µM | – | – | CC(C)C[C@H](NC(=O)OC(C)(C)C)C(=O)NNC(=O)/C=C/S(C)(=O)=O |
| 33.5 µM | – | – | CC(C)C[C@H](NC(=O)OC(C)(C)C)C(=O)NNC(=O)/C=C/S(=O)(=O)c1ccccc1 |
| 21.6 µM | > 50 µM | – | CC(C)C[C@H](NC(=O)OC(C)(C)C)C(=O)NN(Cc1ccccc1)C(=O)/C=C/S(C)(=O)=O |
| > 50 µM | > 50 µM | – | CC(C)C[C@H](NC(=O)OC(C)(C)C)C(=O)NN(Cc1ccccc1)C(=O)/C=C/S(=O)(=O)c1ccccc1 |
| 46.6 µM | > 50 µM | – | CC(C)C[C@H](NC(=O)OC(C)(C)C)C(=O)NN(CCc1ccccc1)C(=O)/C=C/S(C)(=O)=O |
| 15.4 µM | > 50 µM | – | CC(C)C[C@H](NC(=O)OC(C)(C)C)C(=O)NN(CCc1ccccc1)C(=O)/C=C/S(=O)(=O)c1ccccc1 |
| > 10 µM | – | > 50 µM | CC(C)C[C@H](NC(=O)N1CCOCC1)C(=O)NNC(=O)/C=C/S(=O)(=O)c1ccccc1 |
| 3.4 µM | – | > 50 µM | CC(C)C[C@H](NC(=O)N1CCOCC1)C(=O)NN(CCc1ccccc1)C(=O)/C=C/S(=O)(=O)c1ccccc1 |
| 3.5 µM | > 50 µM | – | COc1c(N[C@@H](CC(C)C)C(=O)NNC(=O)/C=C/S(=O)(=O)c2ccccc2)c(=O)c1=O |
| 2.6 µM | > 50 µM | – | CCCCOc1c(N[C@@H](CC(C)C)C(=O)NNC(=O)/C=C/S(=O)(=O)c2ccccc2)c(=O)c1=O |
| 0.95 µM | > 50 µM | – | COc1c(N[C@@H](CC(C)C)C(=O)NN(Cc2ccccc2)C(=O)/C=C/S(=O)(=O)c2ccccc2)c(=O)c1=O |
